Test results as given in ChEMBL document CHEMBL1124820, “Total synthesis of the four stereoisomers of dihexadecanoyl phosphatidylinositol and the substrate stereospecificity of human erythrocyte membrane phosphatidylinositol 4-kinase” (J Med Chem, 1990).

What was measured:
[1] = molecular target: T1, Phosphatidylinositol 4-kinase, PI4K (Homo sapiens) (UniProt Q9BTU6+Q8TCG2+Q9UBF8+P42356); assay: Rate of phosphorylation was determined with that of mammalian PI using human erythrocyte PI 4-kinase at 200 uM substrate; assay type: functional
Method in brief: (§1)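 Enzyme was extracted with Triton X-100 from human erythrocyte membranes and purified about 90-fold. Substrate at 200 μM final was tested in mixed micelles with 0.3% Triton X-100, 100 μM [γ-32P]ATP, 15 mM MgCl2, 1 mM EGTA, 1 mM DTT, 0.1 M NaCl and 50 mM HEPES pH 7.4 at 30 °C. Reactions were stopped with acidified CHCl3/MeOH, and organic-phase 32P was counted. Rates were expressed relative to mammalian PI, triplicate, mean ± SE.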

[2] = molecular target: T1, Phosphatidylinositol 4-kinase, PI4K (Homo sapiens); assay: Percent relative rate of phosphorylation was determined using human erythrocyte PI 4-kinase; assay type: functional; method in brief: as §1

T1 sequence (P42356 whole entry, looked up): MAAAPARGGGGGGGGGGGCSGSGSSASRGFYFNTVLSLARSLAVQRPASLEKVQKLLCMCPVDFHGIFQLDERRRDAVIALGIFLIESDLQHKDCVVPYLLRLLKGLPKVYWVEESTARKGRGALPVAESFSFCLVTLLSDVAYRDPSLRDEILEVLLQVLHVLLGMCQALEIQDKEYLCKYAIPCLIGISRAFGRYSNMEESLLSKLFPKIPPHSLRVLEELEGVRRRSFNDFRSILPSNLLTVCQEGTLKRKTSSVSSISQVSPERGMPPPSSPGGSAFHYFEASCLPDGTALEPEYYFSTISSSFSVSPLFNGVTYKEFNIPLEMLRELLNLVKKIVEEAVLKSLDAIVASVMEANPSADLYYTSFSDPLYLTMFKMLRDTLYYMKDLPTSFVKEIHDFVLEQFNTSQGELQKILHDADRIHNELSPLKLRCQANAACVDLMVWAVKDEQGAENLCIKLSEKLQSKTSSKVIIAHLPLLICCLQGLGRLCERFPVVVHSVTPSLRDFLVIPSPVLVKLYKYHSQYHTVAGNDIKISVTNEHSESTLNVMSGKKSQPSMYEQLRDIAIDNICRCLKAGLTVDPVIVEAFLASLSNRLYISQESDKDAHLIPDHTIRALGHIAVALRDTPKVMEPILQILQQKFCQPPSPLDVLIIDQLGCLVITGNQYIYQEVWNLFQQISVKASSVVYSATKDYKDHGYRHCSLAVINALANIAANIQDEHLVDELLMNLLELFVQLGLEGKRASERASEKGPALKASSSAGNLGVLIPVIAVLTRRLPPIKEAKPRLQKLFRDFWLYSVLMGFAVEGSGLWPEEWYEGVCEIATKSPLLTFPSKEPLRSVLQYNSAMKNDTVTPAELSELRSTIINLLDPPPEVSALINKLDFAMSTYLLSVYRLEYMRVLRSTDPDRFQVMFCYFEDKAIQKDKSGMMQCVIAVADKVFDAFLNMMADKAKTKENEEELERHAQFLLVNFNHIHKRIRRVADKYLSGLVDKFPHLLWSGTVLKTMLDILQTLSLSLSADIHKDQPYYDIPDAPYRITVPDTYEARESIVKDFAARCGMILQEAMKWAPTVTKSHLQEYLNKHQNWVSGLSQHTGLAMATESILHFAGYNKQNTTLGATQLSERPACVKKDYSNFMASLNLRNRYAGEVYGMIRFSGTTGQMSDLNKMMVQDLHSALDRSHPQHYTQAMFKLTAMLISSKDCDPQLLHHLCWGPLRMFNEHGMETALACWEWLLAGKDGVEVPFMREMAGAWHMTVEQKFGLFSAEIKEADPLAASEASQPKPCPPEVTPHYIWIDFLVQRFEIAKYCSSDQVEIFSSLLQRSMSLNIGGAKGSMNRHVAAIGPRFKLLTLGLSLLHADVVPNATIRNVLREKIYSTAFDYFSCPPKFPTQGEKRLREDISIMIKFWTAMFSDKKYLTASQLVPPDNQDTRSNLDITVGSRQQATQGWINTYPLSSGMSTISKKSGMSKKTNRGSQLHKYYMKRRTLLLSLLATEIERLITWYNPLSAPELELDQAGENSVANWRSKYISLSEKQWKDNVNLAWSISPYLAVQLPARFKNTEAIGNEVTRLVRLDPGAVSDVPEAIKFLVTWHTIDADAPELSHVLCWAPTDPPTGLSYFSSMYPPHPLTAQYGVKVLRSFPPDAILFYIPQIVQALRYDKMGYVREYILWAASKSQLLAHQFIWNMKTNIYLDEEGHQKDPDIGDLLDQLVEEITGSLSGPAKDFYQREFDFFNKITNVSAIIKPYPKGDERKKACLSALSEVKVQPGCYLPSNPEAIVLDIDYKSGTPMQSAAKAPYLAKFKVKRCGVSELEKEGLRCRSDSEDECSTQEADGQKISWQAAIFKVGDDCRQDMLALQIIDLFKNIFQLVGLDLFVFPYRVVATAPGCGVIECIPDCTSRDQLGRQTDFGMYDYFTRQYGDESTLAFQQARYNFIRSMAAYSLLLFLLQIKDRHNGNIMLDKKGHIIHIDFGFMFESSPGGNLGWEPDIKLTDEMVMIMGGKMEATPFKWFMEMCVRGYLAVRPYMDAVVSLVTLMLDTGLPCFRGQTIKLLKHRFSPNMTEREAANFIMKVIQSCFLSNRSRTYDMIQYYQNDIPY
T1 sequence (Q8TCG2 whole entry, looked up): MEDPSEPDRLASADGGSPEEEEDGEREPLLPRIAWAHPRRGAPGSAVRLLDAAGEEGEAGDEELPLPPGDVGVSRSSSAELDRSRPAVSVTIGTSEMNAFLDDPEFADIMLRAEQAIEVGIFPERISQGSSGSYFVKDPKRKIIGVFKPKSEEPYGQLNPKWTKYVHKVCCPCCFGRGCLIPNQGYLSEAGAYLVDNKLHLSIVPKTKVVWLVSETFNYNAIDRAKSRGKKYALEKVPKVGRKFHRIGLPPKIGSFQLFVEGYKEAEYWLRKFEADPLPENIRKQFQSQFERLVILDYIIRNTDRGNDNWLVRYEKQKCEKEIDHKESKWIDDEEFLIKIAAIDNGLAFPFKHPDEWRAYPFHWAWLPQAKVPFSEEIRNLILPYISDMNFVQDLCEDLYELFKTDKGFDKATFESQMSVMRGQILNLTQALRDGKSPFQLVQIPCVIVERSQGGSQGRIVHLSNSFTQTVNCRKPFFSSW
T1 sequence (Q9BTU6 whole entry, looked up): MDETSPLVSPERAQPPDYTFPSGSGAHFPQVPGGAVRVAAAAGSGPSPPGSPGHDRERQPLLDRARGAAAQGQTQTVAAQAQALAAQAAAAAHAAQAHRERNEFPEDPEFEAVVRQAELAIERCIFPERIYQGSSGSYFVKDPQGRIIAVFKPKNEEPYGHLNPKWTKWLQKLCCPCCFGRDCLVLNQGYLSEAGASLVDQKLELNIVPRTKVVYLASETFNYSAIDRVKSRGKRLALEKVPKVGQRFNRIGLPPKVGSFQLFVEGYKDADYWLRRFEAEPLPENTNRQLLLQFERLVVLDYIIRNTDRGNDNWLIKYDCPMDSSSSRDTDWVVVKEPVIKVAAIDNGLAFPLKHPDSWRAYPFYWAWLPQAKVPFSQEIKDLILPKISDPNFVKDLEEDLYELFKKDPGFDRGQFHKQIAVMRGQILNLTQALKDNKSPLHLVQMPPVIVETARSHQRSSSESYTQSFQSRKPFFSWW
T1 sequence (Q9UBF8 whole entry, looked up): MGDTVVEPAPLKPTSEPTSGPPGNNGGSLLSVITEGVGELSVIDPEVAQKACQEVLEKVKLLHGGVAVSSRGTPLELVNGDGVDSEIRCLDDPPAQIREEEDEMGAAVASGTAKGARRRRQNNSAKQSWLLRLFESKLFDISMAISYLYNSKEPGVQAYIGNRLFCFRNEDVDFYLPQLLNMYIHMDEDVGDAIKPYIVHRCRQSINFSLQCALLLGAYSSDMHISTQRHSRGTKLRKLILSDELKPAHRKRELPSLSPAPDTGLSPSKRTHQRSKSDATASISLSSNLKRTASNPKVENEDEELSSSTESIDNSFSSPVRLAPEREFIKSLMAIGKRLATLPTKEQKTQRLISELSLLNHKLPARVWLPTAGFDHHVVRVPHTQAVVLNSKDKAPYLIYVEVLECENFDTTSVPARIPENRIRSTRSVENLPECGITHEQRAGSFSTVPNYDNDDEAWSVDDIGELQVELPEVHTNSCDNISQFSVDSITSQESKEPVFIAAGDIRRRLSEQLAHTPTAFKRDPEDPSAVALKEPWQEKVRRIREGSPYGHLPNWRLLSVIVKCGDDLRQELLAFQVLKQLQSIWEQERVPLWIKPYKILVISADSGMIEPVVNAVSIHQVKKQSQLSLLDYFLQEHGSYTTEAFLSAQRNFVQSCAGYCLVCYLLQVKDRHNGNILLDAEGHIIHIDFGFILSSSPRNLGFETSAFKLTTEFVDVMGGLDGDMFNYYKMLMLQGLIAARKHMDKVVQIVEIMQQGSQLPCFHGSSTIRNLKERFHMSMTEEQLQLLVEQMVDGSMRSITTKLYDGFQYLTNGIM

Compound: CCCCC/C=C/C/C=C/C/C=C/C/C=C/CCCC(=O)OC(COC(=O)CCCCCCCCCCCCCCCCC)COP(=O)(O)OC1C(O)C(O)C(O)C(O)C1O (stereo not given)
- Rate of formation [1]: 23.5 pmol/min
- Relative rate [2]: 100%

Compound: CCCCCCCCCCCCCCCC(=O)OCC(COP(=O)(O)OC1C(O)C(O)C(O)C(O)C1O)OC(=O)CCCCCCCCCCCCCCC (stereo in doubt; 10a)
- Rate of formation [1]: 24.9 pmol/min
- Relative rate [2]: 106%

Compound: CCCCCCCCCCCCCCCC(=O)OCC(COP(=O)(O)OC1C(O)C(O)C(O)C(O)C1O)OC(=O)CCCCCCCCCCCCCCC (stereo in doubt; 10b)
- Rate of formation [1]: 23.5 pmol/min
- Relative rate [2]: 100%

Compound: CCCCCCCCCCCCCCCC(=O)OCC(COP(=O)(O)OC1C(O)C(O)C(O)C(O)C1O)OC(=O)CCCCCCCCCCCCCCC (stereo in doubt; 10c)
- Rate of formation [1]: 1.01 pmol/min
- Relative rate [2]: 4.3%

Compound: CCCCCCCCCCCCCCCC(=O)OCC(COP(=O)(O)OC1C(O)C(O)C(O)C(O)C1O)OC(=O)CCCCCCCCCCCCCCC (stereo in doubt; 10d)
- Rate of formation [1]: 0.76 pmol/min
- Relative rate [2]: 3.2%
